The text below walks through data of ChEMBL document CHEMBL4028856, “Discovery of Small Molecules Targeting the Synergy of Cardiac Transcription Factors GATA4 and NKX2-5” (J Med Chem, 2017).

The nature of data set [1]: Induction of apoptosis in endothelin-1 induced neonatal rat ventricular cardiomyocytes at 50 uM measured after 24 hrs by TUNEL assay. In kind it is cell-based. The note with it: cardiac muscle cell. An outline of the steps: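 Neonatal rat cardiomyocytes on 8-well chamber slides treated 24 h at 50 μM; apoptotic cells detected by TUNEL with peroxidase in situ kit.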
Data set [2] in a line: Induction of aggregation of compounds at 100 uM by nephalometric method.
Data set [3] has as its target Cannabinoid receptor 2 (Homo sapiens) (UniProt P34972). As to the kind of experiment: Agonist activity at human CB2 receptor expressed in rat hematopoietic Chem-4 cells assessed as induction of calcium flux at 12.5 uM by fluorescence assay. In kind it is functional, cell-based. The method in brief:
(§1)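 GPCR profiling panel of cell-based functional assays covering 165 GPCRs; agonist mode tested at 12.5 μM and antagonist mode at 10 μM, in duplicate.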
On the technique in general: Calcium assays in cells follow changes in intracellular calcium, usually with a dye or a luminescent sensor.

Data set [4] concerns the target Transcription factor GATA-4 (Rattus norvegicus) (UniProt P46152). As to the kind of experiment: Inhibition of binding of GATA4 to [32P]-double stranded oligonucleotide in neonatal rat ventricular cardiomyocytes at 50 uM measured after 24 hrs by EMSA method. An outline of the steps: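 Neonatal rat cardiomyocytes treated 24 h with 50 μM; nuclear extracts incubated 20 min with [α-32P]dCTP Klenow-labeled GATA4- or NKX2-5-site oligonucleotide in HEPES/NaCl/KCl/MgCl2 buffer with poly(dI-dC); 5% native PAGE, phosphorimager; supershift with anti-GATA4/NKX2-5; relative to vehicle, mean ± SD, n = 3–5.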
Background: A gel shift assay detects complexes by their altered migration in electrophoresis.

Data set [5] has as its target Hydroxycarboxylic acid receptor 2 (Homo sapiens) (UniProt Q8TDS4). The data set is described as follows: Agonist activity at human GPR109A expressed in Chem-4 cells assessed as induction of calcium flux at 12.5 uM by fluorescence assay. In kind it is functional, cell-based. The method in brief: as §1
Data set [6] deals with Parathyroid hormone 2 receptor (Homo sapiens) (UniProt P49190). The data set is described as follows: Antagonist activity at human PTH2 receptor expressed in rat Chem-1 cells assessed as inhibition of TIP-39 induced calcium flux at 10 uM by fluorescence assay. The class given is functional, cell-based. The method in brief: as §1
For data set [7], the target named is GATA4/NKX2-5 (Rattus norvegicus) (UniProt P46152+O35767). As to the kind of experiment: Inhibition of GATA4/NKX2-5 interaction in neonatal rat ventricular cardiomyocyte hypertrophy model assessed as decrease in mechanical stretching-induced cell surface area at 10 uM after 48 hrs by alpha-actinin/phalloidin/DAPI staining-based fluorescence microscopic method. An outline of the steps: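 Neonatal rat ventricular myocytes seeded at 10^6/well on collagen I flexible plates, cultured 48 h, then given 10 μM in serum-free medium under equibiaxial cyclic stretch (0.5 Hz, 10–20%) 48 h; nonstretched controls. Fixed, stained α-actinin/phalloidin/DAPI; α-actinin+ cell area (>200 cells/specimen) normalized to untreated nonstretched; three experiments, mean ± SEM.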

Data set [8] can be described thus: Induction of necrosis in endothelin-1 induced neonatal rat ventricular cardiomyocytes assessed as release of adenylate kinase at 50 uM measured after 24 hrs by bioluminescence assay. In kind it is cell-based. The note with it: cardiac muscle cell. The method in brief: (§2)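 Neonatal rat cardiomyocytes treated 24 h at 50 μM; adenylate kinase released into medium measured by ToxiLight bioluminescence on a luminometer; relative to vehicle, mean ± SD, n = 3.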

The target in data set [9] is Hydroxycarboxylic acid receptor 2 (Homo sapiens) (UniProt Q8TDS4). As to the kind of experiment: Antagonist activity at human GPR109A expressed in rat Chem-4 cells assessed as inhibition of calcium flux at 10 uM by fluorescence assay. The class given is functional, cell-based. The method in brief:
as §1

Data set [10] can be described thus: Stability of compound in DMSO assessed as formation of N-[4-(Ethylamino)phenyl]-5-methyl-3-phenylisoxazole-4-carboxamide at 3 to 5 uM at room temperature measured after 6 months by HPLC/MS method. In kind it is physicochemical. The note with it: 4383 h.
For data set [11], the target named is Mitogen-activated protein kinase 14 (Homo sapiens) (UniProt Q16539). The data set is described as follows: Inhibition of human p38alpha MAPK at 30 uM. The method in brief: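 48-kinase profiling panel; compounds tested at 30 μM in duplicate.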
The target of data set [12] is Growth hormone secretagogue receptor type 1 (Homo sapiens) (UniProt Q92847). As to the kind of experiment: Antagonist activity at human GHS-R at 10 uM by ELISA. The note with it: in the assay text read “by calcium flux assay” for “by ELISA”. An outline of the steps:
as §1

Data set [13] can be described thus: Induction of necrosis in neonatal rat ventricular cardiomyocytes assessed as release of adenylate kinase at 50 uM measured after 24 hrs by bioluminescence assay. The class given is cell-based. Conditions: cardiac muscle cell. The method in brief: as §2

Calls of active or inactive are those of the source. No cut-off for these calls is given here.

Sequence of Hydroxycarboxylic acid receptor 2 (Homo sapiens) (Q8TDS4 whole entry): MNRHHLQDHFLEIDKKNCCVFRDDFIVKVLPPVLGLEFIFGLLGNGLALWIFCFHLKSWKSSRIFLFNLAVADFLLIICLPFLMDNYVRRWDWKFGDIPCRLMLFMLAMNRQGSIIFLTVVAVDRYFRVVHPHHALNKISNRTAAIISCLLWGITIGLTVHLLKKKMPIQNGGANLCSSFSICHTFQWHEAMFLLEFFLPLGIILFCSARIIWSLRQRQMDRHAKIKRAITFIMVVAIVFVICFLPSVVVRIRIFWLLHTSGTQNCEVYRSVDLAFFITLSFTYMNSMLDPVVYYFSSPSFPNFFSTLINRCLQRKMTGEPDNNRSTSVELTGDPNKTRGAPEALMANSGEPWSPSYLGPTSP
Sequence of Transcription factor GATA-4 (Rattus norvegicus) (P46152 whole entry): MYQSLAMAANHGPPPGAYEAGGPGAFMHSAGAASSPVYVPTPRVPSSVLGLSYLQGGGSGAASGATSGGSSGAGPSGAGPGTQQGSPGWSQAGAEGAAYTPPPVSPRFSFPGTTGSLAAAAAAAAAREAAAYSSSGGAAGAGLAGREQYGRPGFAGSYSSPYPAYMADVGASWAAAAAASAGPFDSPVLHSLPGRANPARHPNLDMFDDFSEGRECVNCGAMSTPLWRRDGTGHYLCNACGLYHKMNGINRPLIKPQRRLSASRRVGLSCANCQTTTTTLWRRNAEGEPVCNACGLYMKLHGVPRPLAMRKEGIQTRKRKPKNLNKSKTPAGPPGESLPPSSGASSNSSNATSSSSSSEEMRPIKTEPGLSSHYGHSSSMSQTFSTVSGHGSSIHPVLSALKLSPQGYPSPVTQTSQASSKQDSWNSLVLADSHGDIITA
Sequence of Mitogen-activated protein kinase 14 (Homo sapiens) (Q16539 whole entry): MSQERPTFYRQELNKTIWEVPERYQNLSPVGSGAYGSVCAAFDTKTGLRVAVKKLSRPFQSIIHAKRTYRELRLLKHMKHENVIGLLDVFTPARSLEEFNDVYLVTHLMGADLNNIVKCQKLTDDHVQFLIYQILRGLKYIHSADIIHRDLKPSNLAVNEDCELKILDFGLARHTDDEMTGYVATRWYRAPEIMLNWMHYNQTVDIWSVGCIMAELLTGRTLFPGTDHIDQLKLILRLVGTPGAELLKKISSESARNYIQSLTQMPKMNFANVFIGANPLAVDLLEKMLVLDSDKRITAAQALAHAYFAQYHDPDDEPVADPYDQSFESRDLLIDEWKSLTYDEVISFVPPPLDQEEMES
Sequence of Cannabinoid receptor 2 (Homo sapiens) (P34972 whole entry): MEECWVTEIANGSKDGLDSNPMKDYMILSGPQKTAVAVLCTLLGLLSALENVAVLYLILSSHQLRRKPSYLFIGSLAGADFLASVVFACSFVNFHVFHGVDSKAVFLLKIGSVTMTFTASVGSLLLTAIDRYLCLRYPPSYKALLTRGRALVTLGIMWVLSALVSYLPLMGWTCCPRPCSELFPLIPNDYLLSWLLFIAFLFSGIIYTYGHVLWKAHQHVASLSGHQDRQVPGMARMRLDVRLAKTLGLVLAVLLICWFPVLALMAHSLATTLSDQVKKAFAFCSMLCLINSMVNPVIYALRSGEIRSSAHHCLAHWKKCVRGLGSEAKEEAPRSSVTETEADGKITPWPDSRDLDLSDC
Sequence of Growth hormone secretagogue receptor type 1 (Homo sapiens) (Q92847 whole entry): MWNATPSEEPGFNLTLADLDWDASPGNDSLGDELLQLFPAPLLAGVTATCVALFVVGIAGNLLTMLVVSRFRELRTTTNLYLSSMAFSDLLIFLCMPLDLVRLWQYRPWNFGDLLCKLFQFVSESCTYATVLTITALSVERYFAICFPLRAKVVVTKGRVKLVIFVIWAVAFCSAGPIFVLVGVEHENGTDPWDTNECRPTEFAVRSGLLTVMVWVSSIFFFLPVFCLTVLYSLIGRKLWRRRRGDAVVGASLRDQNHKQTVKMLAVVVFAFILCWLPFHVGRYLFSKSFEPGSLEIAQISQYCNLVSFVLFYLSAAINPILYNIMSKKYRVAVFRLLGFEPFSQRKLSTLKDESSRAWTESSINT
Sequence of Parathyroid hormone 2 receptor (Homo sapiens) (P49190 whole entry): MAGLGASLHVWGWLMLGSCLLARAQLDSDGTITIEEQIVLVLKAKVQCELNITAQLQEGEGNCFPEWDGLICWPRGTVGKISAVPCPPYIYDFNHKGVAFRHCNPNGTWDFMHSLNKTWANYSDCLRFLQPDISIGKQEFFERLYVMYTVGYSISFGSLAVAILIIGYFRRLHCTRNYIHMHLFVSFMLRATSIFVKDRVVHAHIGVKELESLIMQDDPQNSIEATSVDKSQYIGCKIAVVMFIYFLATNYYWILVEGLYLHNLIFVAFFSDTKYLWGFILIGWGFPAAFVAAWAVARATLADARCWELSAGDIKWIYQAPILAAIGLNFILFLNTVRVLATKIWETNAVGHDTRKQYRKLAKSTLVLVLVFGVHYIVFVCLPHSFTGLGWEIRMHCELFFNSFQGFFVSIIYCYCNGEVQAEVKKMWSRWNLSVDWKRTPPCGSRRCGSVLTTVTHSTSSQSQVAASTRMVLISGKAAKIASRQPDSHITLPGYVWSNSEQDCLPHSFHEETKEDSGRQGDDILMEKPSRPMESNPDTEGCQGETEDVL

As to `CCN(CC)c1ccc(NC(=O)c2c(-c3ccccc3)noc2C)cc1`, the Activity entry in data set [1], in data set [8] and in data set [13] was “Non-Toxic” each time. The result in data set [2] was Active. Moreover, the result in data set [3] and in [5] was inactive. The inhibition in data set [4] came to 29%; in data set [6], 59.5%; in data set [9] it was 58.5%; in data set [12], 65.2%. For the same compound, in [7], the inhibition entry is “Active”. The Stability result in data set [10] was “Stable”. Further, in data set [11], the inhibition result is “inactive”.

As a reminder, the inhibition is the change of the read-out against control, counted positive when it falls.
